Experimental data of several laboratories.
Compare with care: the assays were run in different laboratories.
ADORA1: Adenosine receptor A1 (ADORA1, Homo sapiens, UniProt P30542)
USP5: Ubiquitin carboxyl-terminal hydrolase 5 (USP5, Homo sapiens, UniProt P45974)
TACR3: Neuromedin-K receptor (TACR3, Homo sapiens, UniProt P29371)

Structure (SMILES)	target	test	conditions	inhibition
CCCCSC[C@@]12C[C@@H]1[C@@H](n1cnc3c(NC(C4CCCC4)C4CCCC4)nc(Cl)nc31)[C@H](O)[C@@H]2O	ADORA1	ligand displacement, radioligand	10 µM	-1%
CCOC(=O)c1ccc(OC(=O)CCCCCNC(=N)N)cc1	USP5	enzyme activity, inhibitor	10 µM	1%
C[C@H](C(=O)N[C@H]1COc2ccccc2[C@@H]1S(C)(=O)=O)c1ccc(F)cc1	TACR3	cell-free assay	10 µM	-11%
C#Cc1n[nH]c2c(-c3cn(C(C)c4ccccn4)c(=O)[nH]c3=O)cc(F)cc12 (stereo not drawn)	Dual specificity protein kinase CLK1 (CLK1, Homo sapiens, UniProt P49759)	enzyme activity, inhibitor	1 µM	3.7%
COc1cc(Nc2ncc(F)c(Nc3ccc4c(n3)NC(=O)C(C)(C)O4)n2)cc(OC)c1OC	Serine/threonine-protein kinase 32C (STK32C, Homo sapiens, UniProt Q86UX6)	binding, competition with immobilised ligand	10 µM	0%
COCCN(CCOC)C(=O)[C@@]12C[C@@H]1[C@@H](n1cnc3c(NC(C4CC4)C4CC4)nc(Cl)nc31)[C@H](O)[C@@H]2O	ADORA1	ligand displacement, radioligand	10 µM	34%
Cn1cc(-c2cc(F)cc(N3CCn4c(cc5c4CCCC5)C3=O)c2CO)cc(Nc2ccc(N3CCN(C4COC4)CC3)cn2)c1=O	Inhibitor of nuclear factor kappa-B kinase subunit alpha (CHUK, Homo sapiens, UniProt O15111)	enzyme activity, inhibitor	0.1 µM	14%
C#Cc1n[nH]c2c(-c3cn([C@@H](C)c4ccccc4)c(=O)[nH]c3=O)cc(F)cc12	Tyrosine-protein kinase receptor UFO (AXL, Homo sapiens, UniProt P30530)	enzyme activity, inhibitor	0.1 µM	41.4%
CCOC(=O)[C@@]12C[C@@H]1[C@@H](n1cnc3c(NC(C4CCCC4)C4CCCC4)nc(Cl)nc31)[C@H](O)[C@@H]2O	ADORA1	ligand displacement, radioligand	10 µM	55%
CNC(=O)[C@H](Cc1ccccc1)NC(=O)[C@H](CC(C)C)[C@H](CSc1cccs1)C(=O)NO	Matrilysin (MMP7, Homo sapiens, UniProt P09237)	enzyme activity, inhibitor	10 nM	94%
CCN(CC)CCCC[C@H](NC(=O)[C@H](CC(C)C)NC(=O)[C@H](C)NC(=O)[C@H](Cc1ccccc1)NC(=O)c1ccc(C(C)(C)C)cc1)C(=O)N[C@@H](CO)C(=O)OC	TACR3	ligand displacement, radioligand	10 µM	8%
N=C(N)c1ccc2cc(OC(=O)c3ccc(N=C(N)N)cc3)ccc2c1	USP5	enzyme activity, inhibitor	10 µM	0%
c1ccc(C(NCCNC(c2ccccc2)c2ccccc2)c2ccccc2)cc1	TACR3	cell-free assay	10 µM	61%
CN(C)C(=O)COC(=O)Cc1ccc(OC(=O)c2ccc(NC(=N)N)cc2)cc1	Deubiquitinase OTUD6B (OTUD6B, Homo sapiens, UniProt Q8N6M0)	enzyme activity, inhibitor	10 µM	1%
O[C@H]1[C@H](n2cnc3c(NC(C4CCCCC4)C4CCCCC4)nc(Cl)nc32)[C@H]2C[C@@]2(CCl)[C@H]1O	ADORA1	ligand displacement, radioligand	10 µM	63%
